Measured values as given in ChEMBL document CHEMBL3526115, “Differences in the pharmacokinetics of 4-amino-3-chlorophenyl hydrogen sulfate, a metabolite of resatorvid, in rats and dogs” (Drug Metab Dispos, 2012).

Key:
Rattus norvegicus [1] = experiment: Unbound renal clearance in Crj:CD(SD)IGS rat at 0.5 mg/kg, iv administered as bolus dose measured from 0 to 24 hrs by HPLC-based liquid scintillation counting analysis; type: ADME, organism-based, Kidney; design: dose 0.5 mg/kg, route intravenous; conditions: in vivo
Summary of the method: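 Male Crj:CD(SD)IGS rats received [14C]M-III in saline as an IV bolus at 0.5 mg–2.6 MBq/kg. Urine was collected in metabolic cages over 0–24 h. M-III in urine was taken as total urinary 14C times the M-III fraction, measured by direct HPLC, 1-min fraction collection and scintillation counting. CLrenal = urinary M-III / AUC. Unbound CLrenal = CLrenal / free fraction, from in vivo ultrafiltration binding. n = 3.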

Canis familiaris = experiment: Unbound renal clearance in Beagle dog at 0.5 mg/kg, iv administered as bolus dose measured from 0 to 168 hrs by HPLC-based liquid scintillation counting analysis; type: ADME, organism-based, Canis lupus familiaris, Kidney; design: dose 0.5 mg/kg, route intravenous; conditions: in vivo
Summary of the method: (§1)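 After a 0.5 mg/kg iv bolus of [14C]M-III, urine was collected 0–24 h (rat) or 0–168 h (dog) and injected directly onto HPLC with fraction collection and scintillation counting. M-III in urine was derived from the urinary 14C excretion ratio and the [14C]M-III composition. CLrenal = urinary M-III amount / AUC0–24 h (rat) or AUC0–168 h (dog). Unbound CLrenal = CLrenal / free fraction.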

[2] = Elimination rate constant in Crj:CD(SD)IGS rat at 0.5 mg/kg, iv administered as bolus dose by HPLC-based liquid scintillation counting analysis; type: ADME, organism-based; design: dose 0.5 mg/kg, route intravenous; conditions: in vivo
Summary of the method: (§2)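 [14C]M-III in saline given as a single iv bolus at 0.5 mg/kg to male rats (tail-vein blood, 5 min–24 h) or male beagle dogs (cephalic-vein blood, 5 min–168 h). Heparinized plasma counted for radioactivity; M-III quantified by HPLC with fraction collection and liquid scintillation counting. C5 min read directly; terminal t1/2 by linear regression, kel = ln2/t1/2, Vd = dose/back-extrapolated C0, CLtot = dose/AUCinf. Mean ± S.D., n = 3.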

[3] = Terminal half life in Beagle dog at 0.5 mg/kg, iv administered as bolus dose by HPLC-based liquid scintillation counting analysis; type: ADME, organism-based, Canis lupus familiaris; design: dose 0.5 mg/kg, route intravenous; conditions: in vivo, read-out: beta t1/2 (converted); summary of the method: as §2
[4] = In vivo plasma protein binding in Crj:CD(SD)IGS rat at 0.125 mg/hr, iv administered as continuous infusion by ultrafiltration method; type: ADME, organism-based; conditions: read-out: PPB (converted)
Summary of the method: (§3)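 Rats received a continuous iv infusion of [14C]M-III at 0.125 mg/rat/h, with probenecid co-infused at 16, 31 or 62 mg/h/kg or vehicle alone, for 5 h. Arterial plasma was sampled during infusion. CLtot = infusion rate / steady-state plasma M-III (120–180 min). Unbound fraction was measured by ultrafiltration of 5-h plasma (10,000 MWCO, 1500g, 37°C, 10 min). CLint = CLtot / unbound ratio.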

[5] = Drug excretion in Crj:CD(SD)IGS rat feces assessed as excretion ratio of [14C] at 0.5 mg/kg, iv administered as bolus dose measured from 0 to 24 hrs by HPLC-based liquid scintillation counting analysis; type: ADME, organism-based; design: dose 0.5 mg/kg, route intravenous; conditions: in vivo
Summary of the method: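 Male rats in metabolic cages with urine/feces separator, or beagle dogs, after a 0.5 mg/kg iv bolus of [14C]M-III in saline. Radioactivity in urine and feces collected 0–24 h (rats) or 0–168 h (dogs) was counted and expressed as percent of dose. Mean ± S.D., n = 3.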

[6] = Renal clearance in Crj:CD(SD)IGS rat at 0.5 mg/kg, iv administered as bolus dose measured from 0 to 24 hrs by HPLC-based liquid scintillation counting analysis; type: ADME, organism-based, Kidney; design: dose 0.5 mg/kg, route intravenous; conditions: in vivo; summary of the method: as §1
[7] = Apparent volume of distribution in Crj:CD(SD)IGS rat at 0.5 mg/kg, iv administered as bolus dose by HPLC-based liquid scintillation counting analysis; type: ADME, organism-based; design: dose 0.5 mg/kg, route intravenous; conditions: in vivo, read-out: Vd(app); summary of the method: as §2
Rattus norvegicus [8] = experiment: Intrinsic total body clearance in Crj:CD(SD)IGS rat at 0.125 mg/hr, iv administered as continuous infusion by HPLC based liquid scintillation counting analysis in presence of 31 mg/hr/kg probenecid; type: ADME, organism-based; conditions: in vivo; summary of the method: as §3
[9] = Unbound fraction in Crj:CD(SD)IGS rat plasma at 0.125 mg/hr, iv administered as continuous infusion by ultrafiltration method; type: ADME, organism-based; summary of the method: as §3

Structure (SMILES): N[14c]1[14cH][14cH][14c](OS(=O)(=O)O)[14cH][14c]1Cl
- CL free (Rattus norvegicus [1]): 96.3 mL/min/kg
- CL free (Canis familiaris): 0.0585 mL/min/kg
- k el [2]: 5.11e-05 s⁻¹
- half-life [3]: 120 h
- fraction unbound [4]: 0.088
- Drug excretion [5]: 10.3%
- CL renal [6]: 9.47 mL/min/kg
- Vd [7]: 0.14 L/kg
- CL (Rattus norvegicus [8]): 11.9 mL/min/kg
- fraction unbound [9]: 0.088
